According to PubChem BioAssay AID588553 (Broad Institute, 2011):

target: Scavenger receptor class B member 1 (Mus musculus) (UniProt Q61009); experiment: inhibition of HDL lipid transfer via mSR-BI – ldlA[mSR-BI] CHO cells, powder samples, set 3, dose response (AID 588553); conditions: DiI-HDL uptake fluorescence, 3 h
How it was run: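 assay system = ldlA[mSR-BI] CHO cells | buffer or medium = F12 medium with BSA and HEPES | reagent = DiI-HDL at 10 µg/mL | timing = 3 h at 37 °C | signal = fluorescence, ex 550 nm, em 595 nm | control set = DMSO neutral control, BLT-1 positive control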

Scavenger receptor class B member 1 (Mus musculus), sequence (Q61009 whole entry, looked up): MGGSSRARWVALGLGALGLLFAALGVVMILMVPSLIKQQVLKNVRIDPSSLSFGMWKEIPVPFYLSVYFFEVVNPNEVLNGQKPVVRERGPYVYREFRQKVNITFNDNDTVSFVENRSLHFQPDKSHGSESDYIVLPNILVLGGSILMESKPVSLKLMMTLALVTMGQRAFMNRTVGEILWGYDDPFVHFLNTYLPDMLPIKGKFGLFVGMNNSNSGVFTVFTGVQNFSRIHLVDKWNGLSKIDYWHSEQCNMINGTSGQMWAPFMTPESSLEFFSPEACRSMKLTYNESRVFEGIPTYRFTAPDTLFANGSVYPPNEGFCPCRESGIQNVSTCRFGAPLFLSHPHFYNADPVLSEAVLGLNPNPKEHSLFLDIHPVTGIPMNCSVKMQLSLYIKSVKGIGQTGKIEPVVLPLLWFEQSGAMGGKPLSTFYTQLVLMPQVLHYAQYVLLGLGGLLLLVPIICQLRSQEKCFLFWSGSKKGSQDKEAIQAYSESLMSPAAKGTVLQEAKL

AC50, active:
CCC(=O)Nc1ccc(-c2csc(NC(=O)c3cccc(OC)c3)n2)cc1 44.7 nM, O=C(CN(C(=O)Cn1nnc(-c2ccc(Cl)c(Cl)c2)n1)C1CCCCC1)NC1CCCC1 303 nM, COCC(=O)N1CCc2cc(-c3csc(NC(=O)c4cc(OC)cc(OC)c4)n3)ccc21 < 15 nM, CCC(=O)N1CCc2cc(-c3csc(NC(=O)c4cccc(OC(F)(F)F)c4)n3)ccc21 29.2 nM, CCC(=O)Nc1ccc(-c2csc(N)n2)cc1 140 nM, CCC(=O)N1CCc2cc(-c3csc(N(C)C(=O)c4cc(OC)cc(OC)c4)n3)ccc21 180 nM, COc1cc(OC)cc(C(=O)Nc2nc(-c3ccc4c(c3)CCN4C(C)=O)cs2)c1 17.4 nM, COc1cc(OC)cc(C(=O)Nc2nc(-c3ccc4[nH]ccc4c3)cs2)c1 228 nM, COc1cc(OC)cc(C(=O)Nc2nc(-c3ccc4c(c3)CCN4C(=O)CN(C)C)cs2)c1 < 15 nM, CC(C)(C)OC(=O)N1CCc2cc(-c3noc(NC(=O)c4ccco4)n3)ccc21 13900 nM, COc1cc(OC)cc(C(=O)Nc2nc(-c3ccc4c(c3)CCN4C(=O)OC(C)(C)C)cs2)c1 < 15 nM, O=C(Nc1nc(-c2ccc3c(c2)CCN3)cs1)c1ccco1 < 15 nM, CC(C(=O)NC1CCCC1)N(C(=O)Cn1nnc(-c2ccc(Cl)c(Cl)c2)n1)C1CCCCC1 (configuration not stated) 108 nM, COC(=O)N1CCc2cc(-c3csc(NC(=O)c4cc(OC)cc(OC)c4)n3)ccc21 26.9 nM, CCC(=O)Nc1ccc(-c2csc(NC(=O)c3ccco3)n2)cc1 2010 nM, COc1ccc(-c2nnn(CC(=O)N(CC(=O)NC3CCCC3)C3CCCCC3)n2)cc1OC < 15 nM, COc1cc(OC)cc(C(=O)Nc2nc(-c3ccc4c(c3)CCN4)cs2)c1 113 nM, CC(C(=O)NC1CCCC1)N(C(=O)Cn1nnc(-c2ccc3c(c2)OCO3)n1)C1CCOCC1 (configuration not stated) 836 nM, CCNC(=O)N1CCc2cc(-c3csc(NC(=O)c4cc(OC)cc(OC)c4)n3)ccc21 < 15 nM, CCC(=O)N1CCc2cc(-c3csc(NC(=O)c4cc5cccnc5o4)n3)ccc21 141 nM, CCCN1CCc2cc(-c3csc(NC(=O)c4cc(OC)cc(OC)c4)n3)ccc21 89.5 nM, COc1ccc(-c2cc(CC(=O)N(C3CCCCC3)C(C)C(=O)NC3CCCC3)no2)cc1OC (configuration not stated) 15.4 nM, O=C(CN(C(=O)Cn1nnc(-c2ccc3c(c2)OCO3)n1)C1CCCCC1)NC1CCCC1 < 15 nM, CC(C(=O)NC1CCCC1)N(C(=O)Cn1nnc(-c2ccc3c(c2)OCO3)n1)C1CCCCC1 (configuration not stated) 17 nM, CCCCCCC1CCC/C1=N\NC(N)=S (configuration not stated) < 15 nM, O=C(CN(C(=O)Cn1nnc(-c2ccc3c(c2)OC(F)(F)O3)n1)C1CCCCC1)NC1CCCC1 65.3 nM, CCC(=O)N1CCc2cc(-c3csc(NC(=O)c4ccco4)n3)ccc21 58.7 nM, CC(C(=O)NC1CCCC1)N(C(=O)Cn1nnc(-c2ccc3c(c2)OC(F)(F)O3)n1)C1CCCCC1 (configuration not stated) 225 nM, CCC(=O)N1CCc2cc(-c3csc(/N=C(/OC)c4cc(OC)cc(OC)c4)n3)ccc21 44.1 nM, CCC(=O)N1CCc2cc(-c3csc(NC(=O)c4cc(OC)cc(OC)c4)n3)ccc21 52.9 nM, CCC(=O)N1CCc2cc(-c3csc(NC(=O)c4cc(OC)c(OC)c(OC)c4)n3)ccc21 < 15 nM, COc1ccc(-c2nc(CC(=O)N(C3CCCCC3)C(C)C(=O)NC3CCCC3)cs2)cc1OC (configuration not stated) 6280 nM
